From ChEMBL document CHEMBL1914430, “Synthesis of some new 1,3,5-trisubstituted pyrazolines bearing benzene sulfonamide as anticancer and anti-inflammatory agents” (Bioorg Med Chem Lett, 2011)

Assays:
Format in all cases: functional
SN12C = experiment: Anticancer activity against human SN12C cells after 48 hrs
How it was run: (§1)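 NCI 60-line panel protocol with a 48 h incubation. Per line: GI50 = concentration giving 50% decrease in net cell growth; TGI = total growth inhibition; LC50 = net 50% loss of initial cells. When the level was not reached or was exceeded, the value is given as greater or less than the highest or lowest concentration tested.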

BT-549 = experiment: Anticancer activity against human BT549 cells after 48 hrs; conditions: BT-549, 48 h
How it was run: (§2)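 NCI Drug Evaluation Branch 60-cell-line screen across leukemia, melanoma, lung, colon, CNS, ovarian, renal, prostate and breast panels. The incubation period is 48 h. Parameters are derived from dose–response data: GI50 is the concentration giving 50% decrease in net growth, TGI is total growth inhibition, and LC50 is net 50% loss of initial cells. Values beyond the tested range are reported as greater or less than the maximum or minimum concentration.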

SW-620 = experiment: Anticancer activity against human SW620 cells after 48 hrs; conditions: SW-620, 48 h; how it was run: as §1
NCI-H522 = experiment: Anticancer activity against human NCI-H522 cells after 48 hrs; conditions: NCI-H522, 48 h; how it was run: as §1
HCT-116 = experiment: Anticancer activity against human HCT116 cells after 48 hrs; conditions: HCT-116, 48 h; how it was run: as §2
OVCAR-8 = experiment: Anticancer activity against human OVCAR8 cells after 48 hrs; conditions: OVCAR-8, 48 h; how it was run: as §1
UACC-62 = experiment: Anticancer activity against human UACC62 cells after 48 hrs; conditions: UACC-62, 48 h
How it was run: (§3)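 NCI ~60 human tumour cell line panel with a 48 h incubation. GI50 is the concentration giving a 50% fall in net growth, TGI gives total growth inhibition, and LC50 gives a net 50% loss of initial cells. An effect not reached or exceeded is reported as greater or less than the highest or lowest concentration tested.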

M14 = experiment: Anticancer activity against human M14 cells after 48 hrs; conditions: M14, 48 h; how it was run: as §2
SK-OV-3 = experiment: Anticancer activity against human SKOV3 cells after 48 hrs; conditions: SK-OV-3, 48 h; how it was run: as §1
HT-29 = experiment: Anticancer activity against human HT-29 cells after 48 hrs; conditions: HT-29, 48 h; how it was run: as §2
HL-60(TB) = experiment: Anticancer activity against human HL-60(TB) cells after 48 hrs; conditions: HL-60, 48 h
How it was run: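 NCI 60-cell-line panel protocol: cells exposed to compound for 48 h. Initial one-dose screen at 10⁻⁵ M. GI50 = concentration giving 50% decrease in net cell growth. TGI = concentration giving total growth inhibition. LC50 = concentration giving net 50% loss of initial cells at the end of incubation. A value not reached or exceeded is reported as greater or less than the highest or lowest concentration tested.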

KM12 = experiment: Anticancer activity against human KM12 cells after 48 hrs; conditions: KM12, 48 h; how it was run: as §2
SR = experiment: Anticancer activity against human SR cells after 48 hrs; how it was run: as §1
MDA-MB-435 = experiment: Anticancer activity against human MDA-MB-435 cells after 48 hrs; conditions: MDA-MB-435, 48 h; how it was run: as §2
UO-31 = experiment: Anticancer activity against human UO31 cells after 48 hrs; conditions: UO-31, 48 h; how it was run: as §3
SF-295 = experiment: Anticancer activity against human SF295 cells after 48 hrs; conditions: SF-295, 48 h; how it was run: as §1
NCI-H23 = experiment: Anticancer activity against human NCI-H23 cells after 48 hrs; conditions: NCI-H23, 48 h; how it was run: as §1
CCRF-CEM = experiment: Anticancer activity against human CCRF-CEM cells after 48 hrs; how it was run: as §2
LOX IMVI = experiment: Anticancer activity against human LOXIMVI cells after 48 hrs; how it was run: as §2
A549 = experiment: Anticancer activity against human A549 cells after 48 hrs; conditions: A549, 48 h; how it was run: as §2
U-251 = experiment: Anticancer activity against human U251 cells after 48 hrs; conditions: U-251, 48 h; how it was run: as §3
MCF7 = experiment: Anticancer activity against human MCF7 cells after 48 hrs; conditions: MCF7, 48 h; how it was run: as §2
[1] = Anticancer activity against human Hs 578T cells after 48 hrs; how it was run: as §2
MDA-MB-231 = experiment: Anticancer activity against human MDA-MB-231 cells after 48 hrs; conditions: MDA-MB-231, 48 h; how it was run: as §2
DU-145 = experiment: Anticancer activity against human DU145 cells after 48 hrs; conditions: DU-145, 48 h; how it was run: as §2
OVCAR-4 = experiment: Anticancer activity against human OVCAR4 cells after 48 hrs; conditions: OVCAR-4, 48 h; how it was run: as §1
K562 = experiment: Anticancer activity against human K562 cells after 48 hrs; conditions: K562, 48 h; how it was run: as §2
RXF 393 = experiment: Anticancer activity against human RXF393 cells after 48 hrs; conditions: RXF 393, 48 h; how it was run: as §1
NCI-H460 = experiment: Anticancer activity against human NCI-H460 cells after 48 hrs; conditions: NCI-H460, 48 h; how it was run: as §1
HCC 2998 = experiment: Anticancer activity against human HCC2998 cells after 48 hrs; conditions: HCC 2998, 48 h; how it was run: as §2
[2] = read-out: LC50 (the source's name)

## Cc1cc(O)c(C2=NN(c3ccc(S(N)(=O)=O)cc3)C(/C=C/c3ccccc3)C2)cc1Cl (stereo not given)
SN12C
  GI50: 11.1 µM
  LC50: 59.4 µM
  TGI: 25.6 µM
BT-549
  GI50: 6.12 µM
  TGI: 21.3 µM
BT-549; [2]
  CC50: 54.5 µM
SW-620
  GI50: 11.7 µM
  TGI: 31.3 µM
SW-620; [2]
  CC50: 84 µM
NCI-H522
  GI50: 4.62 µM
  LC50 (concentration killing 50% of initial cells): 61.8 µM
  TGI: 19.4 µM
HCT-116
  GI50: 2.4 µM
  TGI: 14.6 µM
HCT-116; [2]
  CC50: 38.2 µM
OVCAR-8
  GI50: 3.03 µM
  TGI: 20.2 µM
OVCAR-8; [2]
  CC50: 91.7 µM
UACC-62
  GI50: 2.89 µM
  LC50: 34 µM
  TGI: 11.4 µM
M14
  GI50: 6.16 µM
  TGI: 19.3 µM
M14; [2]
  CC50: 44.2 µM
SK-OV-3
  GI50: 5.52 µM
  TGI: 17.9 µM
SK-OV-3; [2]
  CC50: 42.7 µM
HT-29
  GI50: 3.73 µM
  TGI: 14.7 µM
HT-29; [2]
  CC50: 38.3 µM
HL-60(TB)
  GI50: 68.3 µM
  LC50: > 100 µM
  TGI: 100 µM
KM12
  GI50: 11.7 µM
  LC50 (concentration causing net 50% loss of initial cells): > 100 µM
  TGI: 34.8 µM
SR
  GI50: 12.7 µM
  LC50 (concentration killing 50% of initial cells): 89.7 µM
  TGI: 33.8 µM
MDA-MB-435
  GI50: 8.87 µM
  TGI: 24 µM
MDA-MB-435; [2]
  CC50: 59.5 µM
UO-31
  GI50: 15.2 µM
  TGI: 34.9 µM
UO-31; [2]
  CC50: 79.9 µM
SF-295
  GI50: 2.36 µM
  LC50 (concentration giving net 50% loss of initial cells): 37.3 µM
  TGI: 11.9 µM
NCI-H23
  GI50: 1.68 µM
  LC50 (concentration killing 50% of initial cells): 35.4 µM
  TGI: 12.5 µM
CCRF-CEM
  GI50: 17.7 µM
  LC50 (concentration causing net 50% loss of initial cells): > 100 µM
  TGI: 50 µM
LOX IMVI
  GI50: 3.94 µM
  TGI: 16.2 µM
LOX IMVI; [2]
  CC50: 40.3 µM
A549
  GI50: 11 µM
  LC50 (net 50% loss of initial cells): 86 µM
  TGI: 30.8 µM
U-251
  GI50: 3.79 µM
  TGI: 15.6 µM
U-251; [2]
  CC50: 39.5 µM
MCF7
  GI50: 3.93 µM
  LC50: 40.1 µM
  TGI: 16.1 µM
[1]
  GI50: 12.3 µM
  TGI: 49.7 µM
[1]; [2]
  CC50: > 100 µM
MDA-MB-231
  GI50: 4.56 µM
  TGI: 16.3 µM
MDA-MB-231; [2]
  CC50: 40.8 µM
DU-145
  GI50: 14.1 µM
  LC50 (concentration causing net 50% loss of initial cells): > 100 µM
  TGI: 38.6 µM
OVCAR-4
  GI50: 3.74 µM
  LC50: 48.6 µM
  TGI: 18.9 µM
K562
  GI50: 11.6 µM
  LC50 (concentration killing 50% of initial cells): > 100 µM
  TGI: 87.5 µM
RXF 393
  GI50: 6.69 µM
  LC50: 52.6 µM
  TGI: 20.2 µM
NCI-H460
  GI50: 4.03 µM
  LC50 (50% lethal concentration): 41.3 µM
  TGI: 17 µM
HCC 2998
  GI50: 9.89 µM
  LC50 (net 50% loss of initial cells): 92.5 µM
  TGI: 30.3 µM
